# Experimental data as given in article PMC6605684 (The Journal of General Physiology, 2019).
# “And” between values parts separate entries of the source, which are not always exact repeats. Equal entries are not always repeated. “Also recorded” adds a separate entry of the source.
# How the values were obtained:
# [1] = biological target: S1141T/G551D-CFTR (Homo sapiens, UniProt P13569, G551D/S1141T); assay: Inside-out patch-clamp of CFTR currents in transfected CHO cells; assay type: cell-based
# Summary of the method: (§1)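 CFTR construct and GFP plasmid cotransfected into CHO cells, held at 27°C for 2–6 d. Inside-out patches at room temperature, −30 mV, NMDG-Cl solutions at pH 7.4. Channels preactivated with 25 IU PKA plus 2 mM MgATP, then test compound (max 40 µM) applied in 2 mM ATP. ATP-subtracted steady-state currents normalized to the 3 µM response in the same patch. Hill fit with base 0 and maximum 1; EC50 ± SD of fit; 3–7 patches per point.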
# [2] = biological target: D924A-CFTR (Homo sapiens, UniProt P13569, D924A); assay: Inside-out patch-clamp of CFTR currents in transfected CHO cells; assay type: cell-based
# Summary of the method: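 No macroscopic currents were obtained, so single-channel recordings were used: less plasmid, recorded within 2 d, 4–5 MΩ pipettes, patch held at −50 mV. Channels activated with PKA plus ATP, then PKA removed in 2 mM ATP. Activity at 3 and 20 µM test compound compared with basal activity in 2 mM ATP.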
# [3] = biological target: Y304A-CFTR (Homo sapiens, UniProt P13569, Y304A); assay: Inside-out patch-clamp of CFTR currents in transfected CHO cells; assay type: cell-based
# Summary of the method: (§2)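 Relaxation assay: PKA-preactivated channels in 2 mM ATP at −30 mV exposed to test compound through a fast three-barrel perfusion system (dead time ∼30 ms). Current decay after sudden removal of 3 µM compound fitted with a single exponential to give relaxation time constant τ.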
# [4] = biological target: T1, G551D-CFTR (Homo sapiens, UniProt P13569, G551D); settings: ref Yeh et al., 2017, cited from earlier work
# [5] = biological target: WT-CFTR (Homo sapiens, UniProt P13569); assay: Inside-out patch-clamp of CFTR currents in transfected CHO cells; assay type: cell-based
# Summary of the method: as §1
# [6] = biological target: F304Y-mCFTR (Mus musculus, UniProt P26361, F304Y); assay: as above; assay type: cell-based
# Summary of the method: as §1
# [7] = biological target: T360A-CFTR (Homo sapiens, UniProt P13569, T360A); assay: as above; assay type: cell-based
# Summary of the method: as §1
# [8] = biological target: Y304F-CFTR (Homo sapiens, UniProt P13569, Y304F); assay: as above; assay type: cell-based
# Summary of the method: as §1
# [9] = biological target: WT zCFTR (zWT) (Danio rerio, UniProt Q1LX78); assay: as above; assay type: cell-based, zebrafish; settings: EC50 for GLPG1837, dose–response
# Summary of the method: as §1
# [10] = biological target: F229A-CFTR (Homo sapiens, UniProt P13569, F229A); assay: as above; assay type: cell-based
# Summary of the method: as §1
# [11] = biological target: F931A-CFTR (Homo sapiens, UniProt P13569, F931A); assay: as above; assay type: cell-based
# Summary of the method: as §1
# [12] = biological target: D924E-CFTR (Homo sapiens, UniProt P13569, D924E); assay: as above; assay type: cell-based
# Summary of the method: as §1
# [13] = biological target: R347D-CFTR (ΔR-CFTR background) (Homo sapiens, UniProt P13569, R347D); assay: Inside-out patch-clamp of CFTR currents in transfected CHO cells; assay type: cell-based; settings: pH 7.4
# Summary of the method: (§3)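 Channels in ATP exposed to test compound at pH 7.4; percent change of mean current scored. Perfusate then switched to pH 5.5, with or without prior compound exposure at pH 7.4. Fold increase taken as peak current at pH 5.5 divided by mean current at pH 7.4.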
# [14] = biological target: R347S-CFTR (ΔR-CFTR background) (Homo sapiens, UniProt P13569, R347S); assay: as above; assay type: cell-based; settings: pH 7.4
# Summary of the method: as §3
# [15] = biological target: F312A-CFTR (Homo sapiens, UniProt P13569, F312A); assay: Inside-out patch-clamp of CFTR currents in transfected CHO cells; assay type: cell-based; settings: for ΔΔG: vs WT
# [16] = biological target: N1138F/G551D-CFTR (Homo sapiens, UniProt P13569, G551D/N1138F); assay: Inside-out patch-clamp of CFTR currents in transfected CHO cells; assay type: cell-based
# Summary of the method: as §1
# [17] = biological target: T1, G551D-CFTR; assay: as above; assay type: cell-based
# Summary of the method: as §1
# [18] = biological target: Y304T-CFTR (Homo sapiens, UniProt P13569, Y304T); assay: Inside-out patch-clamp of CFTR currents in transfected CHO cells; assay type: cell-based
# Summary of the method: as §2
# [19] = biological target: N1138L/G551D-CFTR (Homo sapiens, UniProt P13569, G551D/N1138L); assay: Inside-out patch-clamp of CFTR currents in transfected CHO cells; assay type: cell-based
# Summary of the method: as §1
# [20] = biological target: S1141R/G551D-CFTR (Homo sapiens, UniProt P13569, G551D/S1141R); assay: as above; assay type: cell-based
# Summary of the method: as §1
# [21] = biological target: D924N-CFTR (Homo sapiens, UniProt P13569, D924N); assay: as above; assay type: cell-based
# Summary of the method: as §1
# [22] = biological target: F236A-CFTR (Homo sapiens, UniProt P13569, F236A); assay: as above; assay type: cell-based
# Summary of the method: as §1
# [23] = biological target: R347C-CFTR (Homo sapiens, UniProt P13569, R347C); assay: Inside-out patch-clamp of CFTR currents in transfected CHO cells; assay type: cell-based
# Summary of the method: as §3
# [24] = biological target: Q237A-CFTR (Homo sapiens, UniProt P13569, Q237A); assay: Inside-out patch-clamp of CFTR currents in transfected CHO cells; assay type: cell-based
# Summary of the method: as §1
# [25] = biological target: D993A-CFTR (Homo sapiens, UniProt P13569, D993A); assay: as above; assay type: cell-based
# Summary of the method: as §1
# [26] = biological target: WT-mCFTR (Mus musculus, UniProt P26361); assay: Inside-out patch-clamp of CFTR currents in transfected CHO cells; assay type: cell-based; settings: 2 mM ATP
# Summary of the method: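 Mouse CFTR expressed in CHO cells; inside-out patches. Phosphorylated channels opened by 2 mM ATP before the potentiator was applied (one potentiator at 200 nM). 5 µM CFTRinh-172 added at the end of each recording for baseline.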
# [27] = biological target: S182A-CFTR (Homo sapiens, UniProt P13569, S182A); assay: Inside-out patch-clamp of CFTR currents in transfected CHO cells; assay type: cell-based
# Summary of the method: as §1
# [28] = biological target: S1141K/G551D-CFTR (Homo sapiens, UniProt P13569, G551D/S1141K); assay: as above; assay type: cell-based
# Summary of the method: as §1
# [29] = biological target: K190A-CFTR (Homo sapiens, UniProt P13569, K190A); assay: as above; assay type: cell-based
# Summary of the method: as §1
# [30] = biological target: S263A-CFTR (Homo sapiens, UniProt P13569, S263A); assay: as above; assay type: cell-based
# Summary of the method: as §1
# [31] = biological target: S364A-CFTR (Homo sapiens, UniProt P13569, S364A); assay: as above; assay type: cell-based
# Summary of the method: as §1
# [32] = biological target: S1149A-CFTR (Homo sapiens, UniProt P13569, S1149A); assay: as above; assay type: cell-based
# Summary of the method: as §1
# [33] = biological target: N1138Y/G551D-CFTR (Homo sapiens, UniProt P13569, G551D/N1138Y); assay: as above; assay type: cell-based
# Summary of the method: as §1
# [34] = CHO, read-out: Efficacy (% increase) of currents by GLPG1837
# S1149A-CFTR, sequence (P13569 whole entry S1149A): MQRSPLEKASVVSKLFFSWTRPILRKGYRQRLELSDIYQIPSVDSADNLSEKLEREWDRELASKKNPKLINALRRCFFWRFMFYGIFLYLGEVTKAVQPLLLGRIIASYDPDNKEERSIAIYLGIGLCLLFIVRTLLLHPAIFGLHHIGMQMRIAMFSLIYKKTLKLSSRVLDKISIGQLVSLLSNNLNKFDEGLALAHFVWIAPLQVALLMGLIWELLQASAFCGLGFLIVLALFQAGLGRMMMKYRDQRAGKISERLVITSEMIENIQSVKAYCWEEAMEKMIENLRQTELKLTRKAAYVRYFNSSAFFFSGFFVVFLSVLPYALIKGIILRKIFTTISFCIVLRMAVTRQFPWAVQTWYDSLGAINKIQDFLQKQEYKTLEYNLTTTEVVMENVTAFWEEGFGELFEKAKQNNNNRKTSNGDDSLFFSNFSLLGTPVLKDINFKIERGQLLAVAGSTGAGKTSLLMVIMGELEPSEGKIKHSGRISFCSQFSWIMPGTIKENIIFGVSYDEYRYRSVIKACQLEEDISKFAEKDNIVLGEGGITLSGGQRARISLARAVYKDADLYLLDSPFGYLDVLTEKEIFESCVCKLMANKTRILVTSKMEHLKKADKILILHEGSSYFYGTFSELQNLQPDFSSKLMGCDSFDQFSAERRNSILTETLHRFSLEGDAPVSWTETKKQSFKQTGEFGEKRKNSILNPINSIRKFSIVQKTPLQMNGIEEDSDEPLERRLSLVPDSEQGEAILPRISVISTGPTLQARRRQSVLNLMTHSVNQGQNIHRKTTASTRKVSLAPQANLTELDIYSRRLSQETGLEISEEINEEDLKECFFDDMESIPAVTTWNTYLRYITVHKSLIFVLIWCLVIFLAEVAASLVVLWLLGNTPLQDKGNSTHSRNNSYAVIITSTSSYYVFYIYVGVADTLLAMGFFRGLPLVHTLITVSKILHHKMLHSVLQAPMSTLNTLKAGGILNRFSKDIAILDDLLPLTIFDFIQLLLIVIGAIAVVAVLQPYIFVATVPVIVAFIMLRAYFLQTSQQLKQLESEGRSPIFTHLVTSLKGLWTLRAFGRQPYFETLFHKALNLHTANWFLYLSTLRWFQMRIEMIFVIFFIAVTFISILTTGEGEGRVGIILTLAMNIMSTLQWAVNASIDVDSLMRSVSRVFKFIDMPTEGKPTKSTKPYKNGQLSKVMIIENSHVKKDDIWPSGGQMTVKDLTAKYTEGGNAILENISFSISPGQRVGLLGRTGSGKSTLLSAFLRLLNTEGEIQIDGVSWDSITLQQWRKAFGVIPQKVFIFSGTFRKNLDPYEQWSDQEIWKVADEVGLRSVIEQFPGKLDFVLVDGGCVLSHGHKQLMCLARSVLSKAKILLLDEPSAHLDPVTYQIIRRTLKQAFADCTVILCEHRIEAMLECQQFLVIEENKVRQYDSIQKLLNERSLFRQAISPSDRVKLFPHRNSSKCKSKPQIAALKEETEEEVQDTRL
# S263A-CFTR, sequence (P13569 whole entry S263A): as the sequence (P13569 whole entry S1149A) above, with S263A, A1149S counted along it
# N1138F/G551D-CFTR, sequence (P13569 whole entry G551D/N1138F): as the sequence (P13569 whole entry S1149A) above, with G551D, N1138F, A1149S counted along it
smiles,measurement,setting,value
"CC1(C)Cc2c(sc(NC(=O)c3ccn[nH]3)c2C(N)=O)C(C)(C)O1 [GLPG1837, N-(3-carbamoyl-5,5,7,7-tetramethyl-5,7-dihydro-4H-thieno[2,3-c]pyran-2-yl)-lH-pyrazole-5-carboxamide]",EC50,[1],1.74 ± 0.31 µM
same,ΔΔG,"[1]; GLPG1837, vs G551D",0.136 kcal/mol
same,Decrease of apparent affinity for GLPG1837 vs WT-CFTR,[2],≥ 10 fold
same,EC50,[2],> 3 µM
same,Potentiating effect of GLPG1837,"[2]; 3 µM GLPG1837, microscopic recording",barely discerned any potentiating effects
same,ΔΔG,"[2]; GLPG1837, −RTln(EC50 mutant/EC50 WT)",<-1.45 kcal/mol
same,EC50,[3],> 3 µM
same,Emax,[3]; [34],> 80%
same,ΔΔG,"[3]; GLPG1837, vs WT",<-1.45 kcal/mol
same,Relaxation time constant upon removal of GLPG1837,"[3]; mean, n = 5",3.6 ± 1.0 s and < 5 s
same,Maximal fold increase of currents by GLPG1837 relative to WT-CFTR,[4]; greater than WT-CFTR,20 fold
same,Apparent affinity for GLPG1837 relative to WT-CFTR,[4]; lower than on WT-CFTR,10 fold
same,EC50,[5],0.26 ± 0.04 µM
same,Hill coefficient of the GLPG1837 effect,[5],≈ 1
same,Emax,[5]; [34],115%
same,Saturating concentration of GLPG1837,[5]; continuous presence of ATP,3 µM
same,EC50,[6],0.68 ± 0.18 µM
same,Potentiation of currents by GLPG1837,[6],restores the potentiating effects; also recorded: Potentiation
same,EC50,[7],0.12 ± 0.01 µM
same,Emax,[7]; [34],120 ± 38%
same,ΔΔG,"[7]; GLPG1837, vs WT",0.459 kcal/mol
same,EC50,[8],2.28 ± 0.34 µM
same,Emax,[8]; [34],82 ± 12%
same,ΔΔG,"[8]; GLPG1837, vs WT",-1.29 kcal/mol
same,Relaxation time constant upon removal of GLPG1837,"[8]; mean, n = 5",5.5 ± 1.3
same,EC50,[9],3.9 ± 1.7 µM
same,EC50,[10],0.46 ± 0.07 µM
same,Emax,[10]; [34],135 ± 26%
same,ΔΔG,"[10]; GLPG1837, vs WT",-0.337 kcal/mol
same,EC50,[11],1.14 ± 0.26 µM
same,Emax,[11]; [34],83 ± 12%
same,EC50,[12],0.71 ± 0.07 µM
same,Emax,[12]; [34],194 ± 8%
same,ΔΔG,"[12]; GLPG1837, vs WT",-0.595 kcal/mol
same,Effect of GLPG1837 on currents,[13],no effect
same,Effect of GLPG1837 on currents,[14],no effect
same,Emax,"[15]; CHO, read-out: Efficacy (% increase) of currents by GLPG1837, 30 µM ATP",105 ± 12%
same,EC50,"[15]; EC50 for GLPG1837, 30 µM ATP (Po ∼0.35)",1.3 ± 0.26 µM
same,EC50,"[15]; EC50 for GLPG1837, 2 mM ATP",0.4 ± 0.13 µM
same,ΔΔG,"[15]; GLPG1837, 30 µM ATP",-0.954 kcal/mol
same,ΔΔG,"[15]; GLPG1837, 2 mM ATP",-0.256 kcal/mol
same,EC50,[16],0.16 ± 0.05 µM
same,Emax,[16]; [34],666 ± 131%
same,ΔΔG,"[16]; GLPG1837, vs G551D",1.55 kcal/mol
same,EC50,[17],2.19 ± 0.33 µM
same,EC50,[18],> 3 µM
same,Emax,[18]; [34],> 101%
same,ΔΔG,"[18]; GLPG1837, vs WT",<-1.45 kcal/mol
same,Relaxation time constant upon removal of GLPG1837,"[18]; mean, n = 5",4.7 ± 0.8 s and < 5 s
same,EC50,[19],0.08 ± 0.02 µM
same,Emax,[19]; [34],253 ± 32%
same,ΔΔG,"[19]; GLPG1837, vs G551D",1.96 kcal/mol
same,EC50,[20],0.51 ± 0.13 µM
same,ΔΔG,"[20]; GLPG1837, vs G551D",0.863 kcal/mol
same,EC50,[21],2.29 ± 0.78 µM
same,ΔΔG,"[21]; GLPG1837, vs WT",-1.29 kcal/mol
same,Efficacy (% increase) of currents by GLPG1837,[21]; maximal percent increase,464 ± 73%
same,EC50,[22],0.34 ± 0.14 µM
same,Emax,[22]; [34],81 ± 14%
same,ΔΔG,"[22]; GLPG1837, vs WT",-0.16 kcal/mol
same,Effect of GLPG1837 on currents,[23]; pH 5.5,effectively potentiates
same,Percent of inhibition of currents by GLPG1837,[23]; pH 7.4,16 ± 3%
same,EC50,[24],0.92 ± 0.32 µM
same,Emax,[24]; [34],615%
same,ΔΔG,"[24]; GLPG1837, vs WT",-0.748 kcal/mol
same,EC50,[25],0.36 ± 0.04 µM
same,Emax,[25]; [34],283 ± 47%
same,ΔΔG,"[25]; GLPG1837, vs WT",-0.194 kcal/mol
same,Potentiation of currents by GLPG1837,[26],does not potentiate
same,EC50,[27],0.22 ± 0.04 µM
same,Emax,[27]; [34],138 ± 23%
same,ΔΔG,"[27]; GLPG1837, vs WT",0.098 kcal/mol
same,EC50,[28],0.26 ± 0.02 µM
same,ΔΔG,"[28]; GLPG1837, vs G551D",1.26 kcal/mol
same,EC50,[29],0.08 ± 0.01 µM
same,Emax,[29]; [34],61 ± 12%
same,ΔΔG,"[29]; GLPG1837, vs WT",0.698 kcal/mol
same,EC50,[30],0.27 ± 0.05 µM
same,Emax,[30]; [34],148 ± 18%
same,ΔΔG,"[30]; GLPG1837, vs WT",-0.022 kcal/mol
same,EC50,[31],0.18 ± 0.01 µM
same,Emax,[31]; [34],126 ± 5%
same,EC50,[32],0.16 ± 0.03 µM
same,Emax,[32]; [34],139 ± 36%
same,ΔΔG,"[32]; GLPG1837, vs WT",0.287 kcal/mol
same,EC50,[33],0.4 ± 0.1 µM
same,ΔΔG,"[33]; GLPG1837, vs G551D",1.01 kcal/mol
